Calls of active or inactive are those of the source. The rule behind the calls is not given here.
Experiments:
CWR22R [1] = assay: Inhibition of pregnenolone-induced cell proliferation of human 22Rv1 cells at 10 to 20 uM pre-incubated for 2 hrs before pregnenolone stimulation for 72 hrs by alamar blue assay; assay type: functional, cell-based
Summary of the method: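 22Rv1 cells (AKR1C3- and AR-expressing) pretreated 2 h with agents, then cultured 72 h with 20 nM pregnenolone; viable cell number given as percent of pregnenolone-free control.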

CWR22R [2] = assay: Inhibition of pregnenolone-induced cell cell cycle changes in human 22Rv1 cells assessed as reduction in S phase accumulation at 10 uM pre-incubated for 2 hrs before pregnenolone stimulation for 24 hrs by propidium iodide staining based flow cytometry; assay type: functional
Summary of the method: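 Cell cycle in 22Rv1: 2 h pretreatment with or without 10 μM inhibitor, then 24 h with 20 nM pregnenolone; G0/G1, S and G2/M fractions determined by flow cytometry.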

[3] = target: T1, Aldo-keto reductase family 1 member C3 (Homo sapiens) (UniProt P42330); assay: Inhibition of AKR1C3 in human 22Rv1 cells assessed as as reduction in finasteride-induced metabolism of 4AD into testosterone at 10 to 20 uM pre-incubated for 2 hrs in presence of finasteride before 4AD addition for 24 hrs by EIA; assay type: cell-based; settings: CWR22R
T1 sequence (whole entry): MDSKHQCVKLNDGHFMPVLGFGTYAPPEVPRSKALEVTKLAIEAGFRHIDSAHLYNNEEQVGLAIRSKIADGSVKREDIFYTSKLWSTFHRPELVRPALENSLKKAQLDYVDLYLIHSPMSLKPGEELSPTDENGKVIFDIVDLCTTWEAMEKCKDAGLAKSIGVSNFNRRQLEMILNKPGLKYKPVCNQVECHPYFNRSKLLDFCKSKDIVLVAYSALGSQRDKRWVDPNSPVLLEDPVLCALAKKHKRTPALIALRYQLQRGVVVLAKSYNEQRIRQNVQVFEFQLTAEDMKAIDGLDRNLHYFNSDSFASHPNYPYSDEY
Summary of the method: (§1)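 22Rv1 cells pretreated 2 h with or without 2 μM finasteride and/or inhibitor, then cultured 24 h with 100 nM 4AD; testosterone in cell extracts quantified by EIA and expressed as percent of finasteride-free control.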

CWR22R [4] = assay: Effect on steroid 5alpha-reductase in human 22Rv1 cells assessed as effect on metabolism of 4AD into testosterone at 10 to 20 uM pre-incubated for 2 hrs before 4AD addition for 24 hrs by EIA; assay type: cell-based; summary of the method: as §1
CWR22R [5] = assay: Antitumor activity against human 22Rv1 cells xenografted in Balb/c nu/nu athymic mouse assessed as reduction in tumor volume at 50 mg/kg, ip dosed twice per week for 6 weeks; assay type: functional, organism-based
Summary of the method: (§2)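 22Rv1 xenograft mice dosed intraperitoneally with vehicle (control, n=15), 50 mg/kg (n=10) or 100 mg/kg (n=10); tumor size followed over time; body weights recorded.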

CWR22R [6] = assay: Antitumor activity against human 22Rv1 cells xenografted in Balb/c nu/nu athymic mouse assessed as increase in necrotic region in tumor tissue at 50 mg/kg, ip dosed twice per week for 6 weeks by H and E staining dependent light microscopy based histopathological analysis; assay type: functional, organism-based
Summary of the method: (§3)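 Tumor tissue, plus liver, kidney and lung, from xenografted mice given ip 50 or 100 mg/kg; sections stained with hematoxylin and eosin and examined at ×40 for necrotic areas.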

[7] = Toxicity in Balb/c nu/nu athymic mouse xenografted with human 22Rv1 cells assessed as effect on lung histology at 50 mg/kg, ip dosed twice per week for 6 weeks by H and E staining dependent light microscopy based histopathological analysis; assay type: organism-based, CWR22R; settings: in vivo, 1008 h
Summary of the method: (§4)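 Mice carrying 22Rv1 xenografts were dosed intraperitoneally, with vehicle controls n=15 and treated groups n=10. Tissue sections of kidney, liver and lung were stained with hematoxylin and eosin and examined by light microscopy at ×40 magnification for histopathological changes.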

[8] = Toxicity in Balb/c nu/nu athymic mouse xenografted with human 22Rv1 cells assessed as effect on liver histology at 50 mg/kg, ip dosed twice per week for 6 weeks by H and E staining dependent light microscopy based histopathological analysis; assay type: organism-based, CWR22R; settings: in vivo, 1008 h; summary of the method: as §4
[9] = Toxicity in Balb/c nu/nu athymic mouse xenografted with human 22Rv1 cells assessed as effect on kidney histology at 50 mg/kg, ip dosed twice per week for 6 weeks by H and E staining dependent light microscopy based histopathological analysis; assay type: organism-based, CWR22R; settings: in vivo, 1008 h; summary of the method: as §4
[10] = Toxicity in Balb/c nu/nu athymic mouse xenografted with human 22Rv1 cells assessed as effect on body weight at 50 mg/kg, ip dosed twice per week for 6 weeks by H and E staining dependent light microscopy based histopathological analysis; assay type: organism-based, CWR22R; settings: in vivo, 1008 h
Summary of the method: (§5)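 Mice carrying 22Rv1 xenografts received intraperitoneal injections. The vehicle control group had n=15 and each treated dose group had n=10. Average body weights were compared between treated and vehicle-control mice.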

CWR22R [11] = assay: Induction of apoptosis in human 22Rv1 cells assessed as increase in cleaved PARP level at 10 uM pre-incubated for 2 hrs before addition of pregnenolone for 24 hrs by Western blot analysis; assay type: functional, cell-based
Summary of the method: (§6)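 Apoptotic markers in 22Rv1: 2 h pretreatment with or without 10 μM inhibitor and/or 50 μM enzalutamide, then 24 h 20 nM pregnenolone; Bax/Bcl-2 ratio as percent of control; cleaved caspase-3 also by immunofluorescence with DAPI.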

[12] = target: T1, Aldo-keto reductase family 1 member C3 (Homo sapiens); assay: Inhibition of AKR1C3 in human 22Rv1 cells assessed as potentiation of enzalutamide-induced apoptosis by measuring increase in Bax level at 10 uM pre-incubated for 2 hrs before addition of pregnenolone for 24 hrs by Western blot analysis; assay type: cell-based; settings: CWR22R; summary of the method: as §6
[13] = target: T1, Aldo-keto reductase family 1 member C3 (Homo sapiens); assay: Inhibition of AKR1C3 in human 22Rv1 cells assessed as potentiation of abiraterone-induced apoptosis by measuring increase in Bax level at 10 uM pre-incubated for 2 hrs before addition of pregnenolone for 24 hrs by Western blot analysis; assay type: cell-based; settings: CWR22R
PC-3 = settings: Homo sapiens, at 10 µM
CWR22R [14] = assay: Antitumor activity against human 22Rv1 cells xenografted in Balb/c nu/nu athymic mouse assessed as reduction in tumor volume at 100 mg/kg, ip dosed twice per week for 6 weeks; assay type: functional, organism-based; summary of the method: as §2
CWR22R [15] = assay: Antitumor activity against human 22Rv1 cells xenografted in Balb/c nu/nu athymic mouse assessed as increase in necrotic region in tumor tissue at 100 mg/kg, ip dosed twice per week for 6 weeks by H and E staining dependent light microscopy based histopathological analysis; assay type: functional, organism-based; summary of the method: as §3
[16] = Toxicity in Balb/c nu/nu athymic mouse xenografted with human 22Rv1 cells assessed as effect on lung histology at 100 mg/kg, ip dosed twice per week for 6 weeks by H and E staining dependent light microscopy based histopathological analysis; assay type: organism-based, CWR22R; settings: in vivo, 1008 h; summary of the method: as §4
[17] = Toxicity in Balb/c nu/nu athymic mouse xenografted with human 22Rv1 cells assessed as effect on liver histology at 100 mg/kg, ip dosed twice per week for 6 weeks by H and E staining dependent light microscopy based histopathological analysis; assay type: organism-based, CWR22R; settings: in vivo, 1008 h; summary of the method: as §4
[18] = Toxicity in Balb/c nu/nu athymic mouse xenografted with human 22Rv1 cells assessed as effect on kidney histology at 100 mg/kg, ip dosed twice per week for 6 weeks by H and E staining dependent light microscopy based histopathological analysis; assay type: organism-based, CWR22R; settings: in vivo, 1008 h; summary of the method: as §4
[19] = Toxicity in Balb/c nu/nu athymic mouse xenografted with human 22Rv1 cells assessed as effect on body weight at 100 mg/kg, ip dosed twice per week for 6 weeks […]; assay type: organism-based, CWR22R; settings: in vivo, 1008 h; summary of the method: as §5

SMILES | inhibition (CWR22R [1]) | inhibition (CWR22R [2]) | inhibition [3] | Activity (CWR22R [4]) | Activity (CWR22R [5]) | Activity (CWR22R [6]) | Activity [7] | Activity [8] | Activity [9] | Activity [10] | Activity (CWR22R [11]) | inhibition [12] | inhibition [13] | inhibition (PC-3) | Activity (CWR22R [14]) | Activity (CWR22R [15]) | Activity [16] | Activity [17] | Activity [18] | Activity [19]
Cc1ccc(NC(=O)c2cc3cccc(O)c3oc2=N)cc1 | Active | Active | Active | inactive | Active | Active | Non-Toxic | Non-Toxic | Non-Toxic | Non-Toxic | Active | Active | Active | Active | – | – | – | – | – | –
CCc1cccc(NC(=O)c2cc3cccc(O)c3oc2=N)c1 | – | – | – | – | – | – | – | – | – | – | – | – | – | – | Active | Active | Non-Toxic | Non-Toxic | Non-Toxic | Non-Toxic
N=c1oc2c(O)cccc2cc1C(=O)Nc1ccc(F)cc1 | Active | Active | Active | inactive | – | – | – | – | – | – | Active | Active | Active | Active | – | – | – | – | – | –
